From ChEMBL document CHEMBL4145654, “Structure-Based Discovery of CF53 as a Potent and Orally Bioavailable Bromodomain and Extra-Terminal (BET) Bromodomain Inhibitor” (J Med Chem, 2018)

Experiments:
[1] = molecular target: Bromodomain and PHD finger-containing protein 3 (Homo sapiens, UniProt Q9ULD4); assay: Binding affinity to human BRPF3 (E588 to G701 residues) expressed in bacterial expression system by BROMOScan assay
Homo sapiens [2] = organism: Homo sapiens; assay: Selectivity index, ratio of Kd for human EP300 (A1040 to G1161 residues) to Kd for human BRDT bromodomain 1 (N21 to E137 residues)
Protein polybromo-1 = Protein polybromo-1 (Homo sapiens, UniProt Q86U86); assay: Binding affinity to human PBRM1 bromodomain 2 (S178 to E291 residues) expressed in bacterial expression system by BROMOScan assay
Mus musculus = assay: Cmax in Balb/c mouse at 25 mg/kg, po by LC-MS/MS analysis; assay type: ADME, organism-based; parameters: dose 25 mg/kg, route oral; settings: in vivo
How it was run: (§1)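 Balb/c mice dosed iv at 5.0 mg/kg or po at 25 mg/kg, compound in vehicle of 20% (v/v) PCP and 70% (v/v) PBS. Serial blood samples taken at 0, 5, 15, 30 min and 1, 2, 4, 6, 8, 24 h. Plasma obtained by centrifugation and stored at −80 °C. Analysis by LC-MS/MS, positive-ion MRM. Parameters from noncompartmental analysis.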

[3] = molecular target: Bromodomain-containing protein 3 (Homo sapiens, UniProt Q15059); assay: Binding affinity to human BRD3 bromodomain 2 (G306 to P416 residues) expressed in bacterial expression system by BROMOscan assay
Homo sapiens [4] = organism: Homo sapiens; assay: Selectivity index, ratio of Kd for human CREBBP (R1081 to G1197 residues) to Kd for human BRD2 bromodomain 1 (K71 to N194 residues)
[5] = molecular target: ATPase family AAA domain-containing protein 2 (Homo sapiens, UniProt Q6PL18); assay: Binding affinity to human ATAD2A (Q981 to R1108 residues) expressed in bacterial expression system by BROMOScan assay
[6] = molecular target: Bromodomain-containing protein 7 (Homo sapiens, UniProt Q9NPI1); assay: Binding affinity to human BRD7 (L125 to R254 residues) expressed in bacterial expression system by BROMOScan assay
Homo sapiens [7] = organism: Homo sapiens; assay: Selectivity index, ratio of Kd for human CREBBP (R1081 to G1197 residues) to Kd for human BRD4 bromodomain 2 (K333 to E460 residues)
[8] = molecular target: Transcription initiation factor TFIID subunit 1 (Homo sapiens, UniProt P21675); assay: Binding affinity to human TAF1 bromodomain 2 (D1521 to D1656 residues) expressed in bacterial expression system by BROMOScan assay
Homo sapiens [9] = organism: Homo sapiens; assay: Selectivity index, ratio of Kd for human CREBBP (R1081 to G1197 residues) to Kd for human BRD3 bromodomain 1 (P24 to E144 residues)
[10] = AUC in Balb/c mouse at 5 mg/kg, iv by LC-MS/MS analysis; assay type: ADME, organism-based; settings: in vivo; how it was run: as §1
Peregrin = Peregrin (Homo sapiens, UniProt P55201); assay: Binding affinity to human BRPF1 (E627 to G740 residues) expressed in bacterial expression system by BROMOScan assay
[11] = molecular target: Transcription intermediary factor 1-alpha (Homo sapiens, UniProt O15164); assay: Binding affinity to human TRIM24 (P790 to P977 residues) expressed in bacterial expression system by BROMOScan assay
[12] = molecular target: Bromodomain-containing protein 2 (Homo sapiens, UniProt P25440); assay: Binding affinity to human BRD2 bromodomain 2 (E348 to D455 residues) expressed in bacterial expression system by BROMOscan assay
MDA-MB-231 = assay: Antitumor activity against human MDA-MB-231 cells xenografted in SCID mouse assessed as tumor growth inhibition at 25 mg/kg administered via oral gavage measured on day 44; assay type: functional; settings: MDA-MB-231, po, 1056 h, read-out: TGI
How it was run: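 SCID mice were implanted subcutaneously on the dorsal side with 5 × 10⁶ MDA-MB-231 or RS4;11 cells in 50% Matrigel, one tumor per mouse. At ca. 100 mm3, mice were randomized to treatment or vehicle groups and dosed by oral gavage. Tumor volume = L × W²/2. Body weight change tracked. p values by two-tailed unpaired t-test.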

[13] = AUC in Balb/c mouse at 25 mg/kg, po by LC-MS/MS analysis; assay type: ADME, organism-based; settings: in vivo; how it was run: as §1
Homo sapiens [14] = organism: Homo sapiens; assay: Selectivity index, ratio of Kd for human CECR2 (P423 to D543 residues) to Kd for human BRD4 bromodomain 1 (N44 to E168 residues)
Homo sapiens [15] = organism: Homo sapiens; assay: Selectivity index, ratio of Kd for human EP300 (A1040 to G1161 residues) to Kd for human BRD2 bromodomain 2 (E348 to D455 residues)
[16] = molecular target: T1, Bromodomain-containing protein 4 (Homo sapiens, UniProt O60885); assay: Binding affinity to human BRD4 bromodomain 1 (N44 to E168 residues) expressed in bacterial expression system by BROMOscan assay
Homo sapiens [17] = organism: Homo sapiens; assay: Selectivity index, ratio of Kd for human CREBBP (R1081 to G1197 residues) to Kd for human BRDT bromodomain 1 (N21 to E137 residues)
[18] = molecular target: Histone acetyltransferase KAT2B (Homo sapiens, UniProt Q92831); assay: Binding affinity to human PCAF (G715 to D831 residues) expressed in bacterial expression system by BROMOScan assay
RS4-11 = assay: Antitumor activity against human RS4:11 cells xenografted in SCID mouse assessed as tumor growth inhibition at 50 mg/kg administered via oral gavage measured on day 35; assay type: functional; settings: RS4-11, po, 840 h, read-out: TGI
How it was run: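 Each SCID mouse received a single dorsal subcutaneous tumor of 5 × 10⁶ RS4;11 or MDA-MB-231 cells in 50% Matrigel. At about 100 mm3, mice were randomised to treatment or vehicle control groups. Dosing was by oral gavage at the stated schedules. Tumor volume was L × W²/2, and body weight was tracked. TGI versus vehicle at end of treatment was tested by unpaired two-tailed t-test.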

[19] = Oral bioavailability in Balb/c mouse at 25 mg/kg by LC-MS/MS analysis; assay type: ADME, organism-based; settings: in vivo; how it was run: as §1
[20] = molecular target: T1, Bromodomain-containing protein 4; assay: Binding affinity to human BRD4 bromodomain 2 (K333 to E460 residues) expressed in bacterial expression system by BROMOscan assay
Homo sapiens [21] = organism: Homo sapiens; assay: Selectivity index, ratio of Kd for human CREBBP (R1081 to G1197 residues) to Kd for human BRD3 bromodomain 2 (G306 to P416 residues)
[22] = Apparent volume of distribution in Balb/c mouse at 5 mg/kg, iv by LC-MS/MS analysis; assay type: ADME, organism-based; settings: in vivo, read-out: Vz; how it was run: as §1
[23] = molecular target: Bromodomain adjacent to zinc finger domain protein 2A (Homo sapiens, UniProt Q9UIF9); assay: Binding affinity to human BAZ2A (M1792 to L1905 residues) expressed in bacterial expression system by BROMOScan assay
[24] = molecular target: Nucleosome-remodeling factor subunit BPTF (Homo sapiens, UniProt Q12830); assay: Binding affinity to human FALZ (S2791 to H2911 residues) expressed in bacterial expression system by BROMOScan assay

Sequence of Bromodomain-containing protein 2 (P25440 whole entry, the tested form may be a part): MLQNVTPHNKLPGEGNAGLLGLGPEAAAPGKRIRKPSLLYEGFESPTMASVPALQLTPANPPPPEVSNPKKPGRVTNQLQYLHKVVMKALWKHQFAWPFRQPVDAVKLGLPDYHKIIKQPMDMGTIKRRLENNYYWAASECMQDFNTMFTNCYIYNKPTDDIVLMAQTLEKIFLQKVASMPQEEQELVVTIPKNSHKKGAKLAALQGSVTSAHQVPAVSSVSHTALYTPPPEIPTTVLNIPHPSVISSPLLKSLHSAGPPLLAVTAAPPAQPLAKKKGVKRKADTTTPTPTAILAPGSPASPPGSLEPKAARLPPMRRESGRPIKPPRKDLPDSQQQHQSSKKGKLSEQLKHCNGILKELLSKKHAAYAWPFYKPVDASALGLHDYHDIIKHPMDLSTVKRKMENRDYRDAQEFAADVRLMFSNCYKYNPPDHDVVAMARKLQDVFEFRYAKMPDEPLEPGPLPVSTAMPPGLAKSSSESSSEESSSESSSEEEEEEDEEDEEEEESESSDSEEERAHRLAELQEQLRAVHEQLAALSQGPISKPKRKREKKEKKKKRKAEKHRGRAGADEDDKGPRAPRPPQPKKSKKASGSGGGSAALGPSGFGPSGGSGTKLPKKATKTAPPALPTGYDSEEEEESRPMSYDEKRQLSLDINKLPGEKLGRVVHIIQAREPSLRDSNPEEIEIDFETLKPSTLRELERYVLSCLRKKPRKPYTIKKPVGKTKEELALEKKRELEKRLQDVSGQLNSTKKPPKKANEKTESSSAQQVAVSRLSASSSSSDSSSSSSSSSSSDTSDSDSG
Sequence of Bromodomain-containing protein 3 (Q15059 whole entry, the tested form may be a part): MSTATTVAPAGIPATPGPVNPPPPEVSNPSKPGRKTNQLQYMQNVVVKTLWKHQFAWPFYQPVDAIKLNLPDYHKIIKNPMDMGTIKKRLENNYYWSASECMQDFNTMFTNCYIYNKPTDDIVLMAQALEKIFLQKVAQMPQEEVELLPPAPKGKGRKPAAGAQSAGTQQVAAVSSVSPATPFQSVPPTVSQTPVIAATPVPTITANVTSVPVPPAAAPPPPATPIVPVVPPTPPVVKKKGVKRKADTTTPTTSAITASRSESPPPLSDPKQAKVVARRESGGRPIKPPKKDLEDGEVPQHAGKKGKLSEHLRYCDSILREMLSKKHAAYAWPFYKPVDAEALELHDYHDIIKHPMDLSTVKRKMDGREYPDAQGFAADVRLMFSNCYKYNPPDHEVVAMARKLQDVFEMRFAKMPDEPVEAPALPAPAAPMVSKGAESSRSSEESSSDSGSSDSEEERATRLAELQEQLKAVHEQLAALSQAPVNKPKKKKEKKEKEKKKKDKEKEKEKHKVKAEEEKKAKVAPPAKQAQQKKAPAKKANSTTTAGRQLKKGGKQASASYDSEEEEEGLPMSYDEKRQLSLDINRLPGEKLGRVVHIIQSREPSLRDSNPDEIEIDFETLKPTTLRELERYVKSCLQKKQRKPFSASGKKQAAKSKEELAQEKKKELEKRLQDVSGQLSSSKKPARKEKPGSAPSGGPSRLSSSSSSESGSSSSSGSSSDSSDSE
Sequence of Bromodomain adjacent to zinc finger domain protein 2A (Q9UIF9 whole entry, the tested form may be a part): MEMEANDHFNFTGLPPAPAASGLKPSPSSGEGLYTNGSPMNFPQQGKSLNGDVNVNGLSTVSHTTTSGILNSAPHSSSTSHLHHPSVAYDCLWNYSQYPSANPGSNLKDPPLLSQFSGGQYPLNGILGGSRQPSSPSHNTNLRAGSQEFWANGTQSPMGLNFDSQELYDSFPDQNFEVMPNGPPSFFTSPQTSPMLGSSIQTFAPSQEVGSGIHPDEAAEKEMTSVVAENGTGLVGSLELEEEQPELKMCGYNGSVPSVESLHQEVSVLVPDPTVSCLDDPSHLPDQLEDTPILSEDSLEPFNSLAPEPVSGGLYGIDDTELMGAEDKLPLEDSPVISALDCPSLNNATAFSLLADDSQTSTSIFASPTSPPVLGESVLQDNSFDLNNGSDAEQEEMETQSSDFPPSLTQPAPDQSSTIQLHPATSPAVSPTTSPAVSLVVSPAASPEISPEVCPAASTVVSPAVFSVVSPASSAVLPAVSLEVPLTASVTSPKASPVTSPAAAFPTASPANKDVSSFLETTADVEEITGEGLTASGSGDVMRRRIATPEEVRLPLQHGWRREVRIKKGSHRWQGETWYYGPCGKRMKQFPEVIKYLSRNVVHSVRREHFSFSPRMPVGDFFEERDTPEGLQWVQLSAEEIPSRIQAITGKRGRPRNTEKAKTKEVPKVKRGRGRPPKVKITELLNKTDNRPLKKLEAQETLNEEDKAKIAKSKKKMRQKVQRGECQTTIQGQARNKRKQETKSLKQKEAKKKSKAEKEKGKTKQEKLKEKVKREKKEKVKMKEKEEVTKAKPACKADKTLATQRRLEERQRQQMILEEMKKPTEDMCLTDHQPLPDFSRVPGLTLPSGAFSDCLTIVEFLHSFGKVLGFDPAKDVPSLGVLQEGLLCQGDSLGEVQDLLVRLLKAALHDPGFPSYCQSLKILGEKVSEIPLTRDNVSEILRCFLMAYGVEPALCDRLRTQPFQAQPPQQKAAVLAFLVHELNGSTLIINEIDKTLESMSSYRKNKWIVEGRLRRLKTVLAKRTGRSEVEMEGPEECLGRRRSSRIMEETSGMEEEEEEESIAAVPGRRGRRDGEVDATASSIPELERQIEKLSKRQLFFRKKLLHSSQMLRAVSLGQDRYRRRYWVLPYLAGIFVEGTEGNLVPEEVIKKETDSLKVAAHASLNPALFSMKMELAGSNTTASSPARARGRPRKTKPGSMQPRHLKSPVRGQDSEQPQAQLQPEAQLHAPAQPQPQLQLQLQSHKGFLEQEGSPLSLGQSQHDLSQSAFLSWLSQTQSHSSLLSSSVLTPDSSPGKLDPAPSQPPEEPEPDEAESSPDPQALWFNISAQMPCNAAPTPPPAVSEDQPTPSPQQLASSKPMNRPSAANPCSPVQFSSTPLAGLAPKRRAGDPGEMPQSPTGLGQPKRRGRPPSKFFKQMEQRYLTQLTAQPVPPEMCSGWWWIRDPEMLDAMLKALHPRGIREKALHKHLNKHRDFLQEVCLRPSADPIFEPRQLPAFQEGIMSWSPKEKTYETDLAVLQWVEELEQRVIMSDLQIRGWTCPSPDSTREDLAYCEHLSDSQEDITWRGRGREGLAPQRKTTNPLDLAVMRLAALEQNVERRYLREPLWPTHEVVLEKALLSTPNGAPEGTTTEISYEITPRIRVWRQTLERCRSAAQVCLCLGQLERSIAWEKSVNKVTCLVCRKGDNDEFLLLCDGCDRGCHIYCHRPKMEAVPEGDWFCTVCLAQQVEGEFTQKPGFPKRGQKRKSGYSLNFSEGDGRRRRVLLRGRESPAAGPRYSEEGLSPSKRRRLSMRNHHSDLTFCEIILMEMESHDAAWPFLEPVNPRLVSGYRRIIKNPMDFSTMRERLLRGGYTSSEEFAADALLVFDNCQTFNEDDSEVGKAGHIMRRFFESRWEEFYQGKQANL
Sequence of Bromodomain-containing protein 7 (Q9NPI1 whole entry, the tested form may be a part): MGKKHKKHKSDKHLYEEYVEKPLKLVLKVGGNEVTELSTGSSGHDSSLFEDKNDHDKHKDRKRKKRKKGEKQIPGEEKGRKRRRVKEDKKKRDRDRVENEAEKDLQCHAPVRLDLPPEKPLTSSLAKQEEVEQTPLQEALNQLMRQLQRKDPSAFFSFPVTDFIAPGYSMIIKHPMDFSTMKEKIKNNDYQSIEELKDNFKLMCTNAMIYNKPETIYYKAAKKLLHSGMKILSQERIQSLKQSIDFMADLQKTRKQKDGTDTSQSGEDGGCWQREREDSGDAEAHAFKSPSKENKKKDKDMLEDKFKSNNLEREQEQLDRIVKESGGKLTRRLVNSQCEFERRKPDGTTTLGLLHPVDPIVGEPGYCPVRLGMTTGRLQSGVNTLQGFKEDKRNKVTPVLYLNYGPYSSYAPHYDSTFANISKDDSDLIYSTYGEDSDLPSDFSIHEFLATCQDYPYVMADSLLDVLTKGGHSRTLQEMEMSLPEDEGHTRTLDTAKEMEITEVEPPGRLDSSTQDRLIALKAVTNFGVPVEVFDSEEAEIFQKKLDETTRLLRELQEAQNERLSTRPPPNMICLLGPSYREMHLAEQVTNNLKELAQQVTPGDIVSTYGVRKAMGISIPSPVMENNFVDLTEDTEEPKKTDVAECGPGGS
Sequence of Histone acetyltransferase KAT2B (Q92831 whole entry, the tested form may be a part): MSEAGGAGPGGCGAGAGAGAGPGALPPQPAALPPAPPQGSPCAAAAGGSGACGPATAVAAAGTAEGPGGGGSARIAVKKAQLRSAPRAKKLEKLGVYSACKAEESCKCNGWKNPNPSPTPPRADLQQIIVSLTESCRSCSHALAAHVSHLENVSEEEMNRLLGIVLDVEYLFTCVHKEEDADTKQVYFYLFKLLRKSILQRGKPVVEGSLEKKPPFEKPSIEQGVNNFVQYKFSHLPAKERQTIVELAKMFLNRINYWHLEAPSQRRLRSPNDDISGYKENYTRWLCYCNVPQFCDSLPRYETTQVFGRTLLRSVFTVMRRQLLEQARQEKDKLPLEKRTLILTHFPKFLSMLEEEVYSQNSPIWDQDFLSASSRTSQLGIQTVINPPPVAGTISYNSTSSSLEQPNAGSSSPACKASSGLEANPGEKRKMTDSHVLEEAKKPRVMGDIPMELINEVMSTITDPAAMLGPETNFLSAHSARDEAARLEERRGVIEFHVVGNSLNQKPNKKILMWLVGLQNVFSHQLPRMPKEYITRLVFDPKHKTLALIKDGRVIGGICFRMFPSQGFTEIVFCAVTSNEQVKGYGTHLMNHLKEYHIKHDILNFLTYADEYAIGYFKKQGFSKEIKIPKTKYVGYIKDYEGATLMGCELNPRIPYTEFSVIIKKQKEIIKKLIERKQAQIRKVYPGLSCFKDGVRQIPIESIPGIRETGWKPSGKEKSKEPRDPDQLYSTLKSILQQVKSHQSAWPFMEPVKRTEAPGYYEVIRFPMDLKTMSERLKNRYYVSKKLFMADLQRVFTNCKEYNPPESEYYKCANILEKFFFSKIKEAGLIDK

With COc1cc2c(cc1-c1c(C)noc1C)[nH]c1nc(C)nc(Nc3cc(C4CC4)nn3C)c12 as the molecule, how does the Kd [1] read?
The Kd was greater than 5 µM.

What about the Selectivity Index (Homo sapiens [2]) of the same molecule?
Its Selectivity Index is greater than 50.

What about the Kd (Protein polybromo-1) of the same molecule?
Its Kd is greater than 3 µM.

And the Cmax (Mus musculus)?
Its Cmax is 6400 ng/mL.

And the Kd [3]?
Its Kd is 0.00049 µM.

And the Selectivity Index (Homo sapiens [4])?
Its Selectivity Index is greater than 20.

What about the Kd [5] of the same molecule?
Its Kd is greater than 5 µM.

And the Kd [6]?
Its Kd is greater than 5 µM.

And the Selectivity Index (Homo sapiens [7])?
The Selectivity Index was greater than 20.

And the Kd [8]?
The Kd was greater than 5 µM.

And the Selectivity Index (Homo sapiens [9])?
Its Selectivity Index is greater than 20.

And the AUC [10]?
The AUC was 9.05 µM·h.

What about the Kd (Peregrin) of the same molecule?
The Kd was greater than 4 µM.

And the Kd [11]?
Its Kd is greater than 4 µM.

And the Kd [12]?
Its Kd is 0.0006 µM.

What about the inhibition in vivo at 25 mg/kg (MDA-MB-231) of the same molecule?
The inhibition in vivo at 25 mg/kg was 67.6%.

What about the AUC [13] of the same molecule?
Its AUC is 32.2 µM·h.

And the Selectivity Index (Homo sapiens [14])?
The Selectivity Index was greater than 50.

And the Selectivity Index (Homo sapiens [15])?
The Selectivity Index was greater than 50.

And the Kd [16]?
Its Kd is 0.0022 µM.

And the Selectivity Index (Homo sapiens [17])?
The Selectivity Index was greater than 20.

And the Kd [18]?
The Kd was greater than 5 µM.

What about the inhibition in vivo at 50 mg/kg (RS4-11) of the same molecule?
Its inhibition in vivo at 50 mg/kg is 72.3%.

And the bioavailability [19]?
Its bioavailability is 71.3%.

And the Kd [20]?
The Kd was 0.0008 µM.

What about the Selectivity Index (Homo sapiens [21]) of the same molecule?
Its Selectivity Index is greater than 20.

And the Vd [22]?
Its Vd is 0.83 L/kg.

What about the Kd [23] of the same molecule?
Its Kd is greater than 5 µM.

And the Kd [24]?
The Kd was greater than 5 µM.
